The target of series [1] is T1, Leucine-rich repeat serine/threonine-protein kinase 2 (Homo sapiens, UniProt Q5S007). Nature of the series: Inhibition of recombinant LRRK2 (unknown origin) using gamma-32P-ATP assessed as LRRKtide substrate phosphorylation level at 1 uM by autoradiography. More on the design: scale not given: the % may be the effect or the level left. The method in brief: (§1)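 In vitro LRRK2 kinase activity assay with a peptide substrate. Compound was tested at two concentrations, 10 and 1. Read-out is residual LRRK2 kinase activity, given as percent relative to control.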

In series [2] the target is T1, Leucine-rich repeat serine/threonine-protein kinase 2. Nature of the series: Inhibition of recombinant LRRK2 (unknown origin) using gamma-32P-ATP assessed as LRRKtide substrate phosphorylation level at 10 uM by autoradiography. Details: scale not given: the % may be the effect or the level left. The essentials:
as §1

Series [3] shares this target. Nature of the series: Inhibition of recombinant LRRK2 (unknown origin) using gamma-32P-ATP assessed as LRRKtide substrate phosphorylation level by autoradiography.
Series [4] has as its target Glycogen synthase kinase-3 beta (Homo sapiens) (UniProt P49841). Nature of the series: Inhibition of human recombinant GSK3beta using CFFKNIVTPRTPPPSQGK-amide substrate after 90 mins incubation by LANCE method. For orientation: In TR-FRET formats the signal depends on donor and acceptor labels being close together.
Series [5] is described as follows: Toxicity in zebrafish embryo assessed as lethality at 20 to 30 uM after 24 hrs. It is filed as organism-based, Danio rerio. To be noted: in vivo, read-out: Activity. The essentials:
(§2)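 Zebrafish embryos kept in E3 medium at 28 °C; compound added at 24 hpf, with 1% DMSO embryos as control. Concentrations from 1 to 100 µM. Lethality recorded over time through 120 hpf, with phenotype also compared at 96 hpf.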

For series [6], the species on record is Danio rerio. Nature of the series: Toxicity in zebrafish embryo assessed as crooked tails at 5 to 10 uM after 24 hrs. It is filed as organism-based. Conditions: in vivo.
Series [7] concerns the target Serine/threonine-protein kinase Sgk1 (Homo sapiens) (UniProt O00141). Nature of the series: Inhibition of human recombinant SGK1 using Ulight-RRRSLLE substrate assessed as remaining enzyme activity at 1 uM after 30 mins relative to control.
The nature of series [8]: Toxicity in zebrafish embryo assessed as lethality at 30 uM after 120 hrs. It is filed as organism-based, Danio rerio. Conditions: in vivo, read-out: Activity. The essentials:
as §2

Series [9] addresses Hepatocyte growth factor receptor (Homo sapiens) (UniProt P08581). Nature of the series: Inhibition of human recombinant c-Met kinase expressed insect cells using Ulight-CAGAGAIETDKEYYTVKD substrate assessed as remaining enzyme activity at 1 uM after 60 mins relative to control.
The target of series [10] is Vascular endothelial growth factor receptor 2 (Homo sapiens) (UniProt P35968). Nature of the series: Inhibition of human recombinant KDR kinase expressed Sf9 cells using Ulight-CAGAGAIETDKEYYTVKD substrate assessed as remaining enzyme activity at 1 uM after 60 mins relative to control.
Series [11] concerns the target MAP kinase-interacting serine/threonine-protein kinase 2 (Homo sapiens) (UniProt Q9HBH9). Nature of the series: Inhibition of human recombinant MNK2 expressed Sf21 cells using CREBtide (CKRREILSRRPSYRK) substrate assessed as remaining enzyme activity at 1 uM after 90 mins relative to control.
The target in series [12] is Insulin receptor (Homo sapiens) (UniProt P06213). Nature of the series: Inhibition of human recombinant InsR using Ulight-Poly GAT[EAY(1:1:1)]n substrate assessed as remaining enzyme activity at 1 uM after 10 mins relative to control.
In series [13] the target is Rho-associated protein kinase 1 (Homo sapiens) (UniProt Q13464). Nature of the series: Inhibition of human recombinant ROCK1 using Ulight-RRRSLLE substrate assessed as remaining enzyme activity at 1 uM after 30 mins relative to control.
For series [14], the species on record is Danio rerio. Nature of the series: Toxicity in zebrafish embryo at below 10 uM after 24 hrs. Type of series: organism-based. To be noted: in vivo. The essentials:
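Zebrafish embryos collected and kept in E3 medium at 28 °C. Compound added at 24 hpf, and phenotypes (growth, tail morphology) were compared at 96 hpf against control embryos in 1% DMSO. Lethality was followed over time up to 120 hpf across a concentration series.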

Series [15] addresses Serine/threonine-protein kinase Chk1 (Homo sapiens) (UniProt O14757). Nature of the series: Inhibition of human recombinant CHK1 expressed insect cells using CREBtide (CKRREILSRRPSYRK) substrate assessed as remaining enzyme activity at 1 uM after 30 mins relative to control.
The target of series [16] is Serine/threonine-protein kinase PLK1 (Homo sapiens) (UniProt P53350). Nature of the series: Inhibition of human recombinant PLK1 using Ulight-FLGFTYVAP substrate assessed as remaining enzyme activity at 1 uM after 60 mins relative to control.
Series [17] deals with Tyrosine-protein kinase Lck (Homo sapiens) (UniProt P06239). Nature of the series: Inhibition of human recombinant Lck kinase expressed insect cells using Ulight-Poly GAT[EAY(1:1:1)]n substrate assessed as remaining enzyme activity at 1 uM after 30 mins relative to control.
The target in series [18] is Serine/threonine-protein kinase Chk2 (Homo sapiens) (UniProt O96017). Nature of the series: Inhibition of human recombinant CHK2 expressed insect cells using CREBtide (CKRREILSRRPSYRK) substrate assessed as remaining enzyme activity at 1 uM after 15 mins relative to control.
Series [19] has as its target High affinity nerve growth factor receptor (Homo sapiens) (UniProt P04629). Nature of the series: Inhibition of human recombinant TRKA expressed insect cells using Ulight-Poly GAT[EAY(1:1:1)]n substrate assessed as remaining enzyme activity at 1 uM after 10 mins relative to control.
Series [20] concerns the target Cyclin-dependent kinase 1/cyclin B1 (Homo sapiens) (UniProt P06493+P14635). Nature of the series: Inhibition of human recombinant CDC2/CDK1 (cycB) expressed insect cells using Ulight-CFFKNIVTPRTPPPSQGK-amide substrate assessed as remaining enzyme activity at 1 uM after 15 mins relative to control.
The target in series [21] is Proto-oncogene tyrosine-protein kinase Src (Homo sapiens) (UniProt P12931). Nature of the series: Inhibition of human recombinant Src kinase expressed insect cells using Ulight-Poly GAT[EAY(1:1:1)]n substrate assessed as remaining enzyme activity at 1 uM after 10 mins relative to control.
Series [22] deals with Ephrin type-A receptor 3 (Homo sapiens) (UniProt P29320). Nature of the series: Inhibition of human recombinant EphA3 kinase using Ulight-TK peptide substrate assessed as remaining enzyme activity at 1 uM after 60 mins relative to control.
Series [23] has as its target Tyrosine-protein kinase ABL1 (Homo sapiens) (UniProt P00519). Nature of the series: Inhibition of human recombinant Abl kinase expressed insect cells using Ulight-TK peptide substrate assessed as remaining enzyme activity at 1 uM after 60 mins relative to control.
For series [24], the target named is 3-phosphoinositide-dependent protein kinase 1 (Homo sapiens) (UniProt O15530). Nature of the series: Inhibition of human recombinant PDK1 expressed insect cells using Ulight-FLGFTYVAP substrate assessed as remaining enzyme activity at 1 uM after 90 mins relative to control.
Series [25] has as its target Interleukin-1 receptor-associated kinase 4 (Homo sapiens) (UniProt Q9NWZ3). Nature of the series: Inhibition of human recombinant IRAK4 expressed insect cells using Ulight-FLGFTYVAP substrate assessed as remaining enzyme activity at 1 uM after 90 mins relative to control.
Series [26] deals with RAC-alpha serine/threonine-protein kinase (Homo sapiens) (UniProt P31749). Nature of the series: Inhibition of human recombinant Akt1/PKBalpha expressed insect cells using CKRREILSRRPSYRK substrate assessed as remaining enzyme activity at 1 uM after 60 mins relative to control.
Series [27] has as its target Serine/threonine-protein kinase 26 (Homo sapiens) (UniProt Q9P289). Nature of the series: Inhibition of human recombinant MST4 kinase using Ulight TM- PKC substrate assessed as remaining enzyme activity at 1 uM after 30 mins relative to control.
The target of series [28] is MAP kinase-activated protein kinase 2 (Homo sapiens) (UniProt P49137). Nature of the series: Inhibition of human recombinant MAPKAPK2 expressed Escherichia coli using CREBtide (CKRREILSRRPSYRK) substrate assessed as remaining enzyme activity at 1 uM after 15 mins relative to control.
Series [29] addresses Serine/threonine-protein kinase TAO2 (Homo sapiens) (UniProt Q9UL54). Nature of the series: Inhibition of human recombinant TAOK2 (TAO1) using Ulight-FLGFTYVAP substrate assessed as remaining enzyme activity at 1 uM after 60 mins relative to control.
The target of series [30] is Cyclin-dependent kinase 2 (Homo sapiens) (UniProt P24941). Nature of the series: Inhibition of human recombinant CDK2 using Ulight-CFFKNIVTPRTPPPSQGK-amide substrate assessed as remaining enzyme activity at 1 uM after 30 mins relative to control.
Series [31] deals with Serine/threonine-protein kinase Nek2 (Homo sapiens) (UniProt P51955). Nature of the series: Inhibition of human recombinant NEK2 expressed insect cells using Ulight-FLGFTYVAP substrate assessed as remaining enzyme activity at 1 uM after 60 mins relative to control.

A value given as a limit tells only on which side of the number the result lay.

T1 sequence (Q5S007 whole entry): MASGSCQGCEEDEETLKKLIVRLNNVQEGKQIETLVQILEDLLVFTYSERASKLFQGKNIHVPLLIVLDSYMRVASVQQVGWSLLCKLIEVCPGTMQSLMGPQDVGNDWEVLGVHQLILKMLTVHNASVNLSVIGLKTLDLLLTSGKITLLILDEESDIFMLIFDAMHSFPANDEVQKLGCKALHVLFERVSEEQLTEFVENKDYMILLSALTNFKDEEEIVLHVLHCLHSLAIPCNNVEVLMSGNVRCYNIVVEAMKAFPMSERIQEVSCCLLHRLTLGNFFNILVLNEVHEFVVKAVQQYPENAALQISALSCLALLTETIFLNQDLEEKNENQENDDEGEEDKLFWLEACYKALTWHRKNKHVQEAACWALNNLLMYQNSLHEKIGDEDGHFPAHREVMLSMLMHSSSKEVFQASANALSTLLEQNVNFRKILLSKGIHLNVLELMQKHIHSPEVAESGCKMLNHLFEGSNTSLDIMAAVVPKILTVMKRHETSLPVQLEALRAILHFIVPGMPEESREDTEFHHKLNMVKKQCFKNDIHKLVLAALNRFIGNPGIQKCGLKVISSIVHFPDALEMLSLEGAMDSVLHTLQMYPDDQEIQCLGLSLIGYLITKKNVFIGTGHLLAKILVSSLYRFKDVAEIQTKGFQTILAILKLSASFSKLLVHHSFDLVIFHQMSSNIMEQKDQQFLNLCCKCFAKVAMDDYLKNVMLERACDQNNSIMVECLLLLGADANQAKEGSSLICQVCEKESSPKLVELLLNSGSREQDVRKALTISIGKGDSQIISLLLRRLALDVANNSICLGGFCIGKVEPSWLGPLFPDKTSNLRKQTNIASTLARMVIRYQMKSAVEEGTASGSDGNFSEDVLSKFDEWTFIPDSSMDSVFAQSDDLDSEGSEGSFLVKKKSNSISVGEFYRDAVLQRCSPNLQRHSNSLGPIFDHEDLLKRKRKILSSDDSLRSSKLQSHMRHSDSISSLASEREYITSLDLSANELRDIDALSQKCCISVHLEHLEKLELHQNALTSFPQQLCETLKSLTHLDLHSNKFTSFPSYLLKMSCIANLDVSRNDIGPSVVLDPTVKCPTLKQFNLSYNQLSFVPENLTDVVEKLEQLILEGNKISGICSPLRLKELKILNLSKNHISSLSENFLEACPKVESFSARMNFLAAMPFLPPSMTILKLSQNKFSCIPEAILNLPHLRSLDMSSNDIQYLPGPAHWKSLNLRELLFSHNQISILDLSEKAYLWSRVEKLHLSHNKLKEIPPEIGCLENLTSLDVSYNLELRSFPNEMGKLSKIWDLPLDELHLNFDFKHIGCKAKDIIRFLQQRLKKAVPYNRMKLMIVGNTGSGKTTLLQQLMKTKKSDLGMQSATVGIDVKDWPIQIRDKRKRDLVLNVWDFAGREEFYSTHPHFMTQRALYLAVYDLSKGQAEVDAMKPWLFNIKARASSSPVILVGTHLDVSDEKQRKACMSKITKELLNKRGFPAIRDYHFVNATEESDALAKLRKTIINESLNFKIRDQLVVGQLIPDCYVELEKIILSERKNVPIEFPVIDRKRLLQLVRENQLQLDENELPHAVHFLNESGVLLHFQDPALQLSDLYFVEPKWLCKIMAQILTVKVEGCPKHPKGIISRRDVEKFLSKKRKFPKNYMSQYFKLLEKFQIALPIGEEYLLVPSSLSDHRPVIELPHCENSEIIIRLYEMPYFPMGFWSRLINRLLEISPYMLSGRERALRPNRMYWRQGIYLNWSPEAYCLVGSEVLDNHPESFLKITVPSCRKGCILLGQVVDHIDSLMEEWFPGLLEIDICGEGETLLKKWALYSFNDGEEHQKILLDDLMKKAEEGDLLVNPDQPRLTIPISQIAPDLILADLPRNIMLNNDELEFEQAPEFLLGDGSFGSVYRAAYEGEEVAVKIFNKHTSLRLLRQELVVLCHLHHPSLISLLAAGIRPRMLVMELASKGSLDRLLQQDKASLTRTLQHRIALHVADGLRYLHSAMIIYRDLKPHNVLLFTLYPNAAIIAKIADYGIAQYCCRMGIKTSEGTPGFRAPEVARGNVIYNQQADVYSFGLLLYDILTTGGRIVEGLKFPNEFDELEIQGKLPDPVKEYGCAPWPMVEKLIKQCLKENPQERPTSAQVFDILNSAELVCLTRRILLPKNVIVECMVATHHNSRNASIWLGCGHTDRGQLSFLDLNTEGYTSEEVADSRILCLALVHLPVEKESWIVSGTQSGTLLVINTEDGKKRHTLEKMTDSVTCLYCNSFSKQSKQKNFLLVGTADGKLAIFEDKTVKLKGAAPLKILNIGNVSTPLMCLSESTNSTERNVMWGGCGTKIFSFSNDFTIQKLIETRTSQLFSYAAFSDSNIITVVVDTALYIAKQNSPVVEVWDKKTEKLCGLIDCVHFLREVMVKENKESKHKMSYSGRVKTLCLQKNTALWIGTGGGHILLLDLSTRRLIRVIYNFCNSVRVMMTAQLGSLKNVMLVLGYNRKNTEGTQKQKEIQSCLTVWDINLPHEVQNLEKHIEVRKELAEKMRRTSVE
Sequence of Hepatocyte growth factor receptor (Homo sapiens) (P08581 whole entry): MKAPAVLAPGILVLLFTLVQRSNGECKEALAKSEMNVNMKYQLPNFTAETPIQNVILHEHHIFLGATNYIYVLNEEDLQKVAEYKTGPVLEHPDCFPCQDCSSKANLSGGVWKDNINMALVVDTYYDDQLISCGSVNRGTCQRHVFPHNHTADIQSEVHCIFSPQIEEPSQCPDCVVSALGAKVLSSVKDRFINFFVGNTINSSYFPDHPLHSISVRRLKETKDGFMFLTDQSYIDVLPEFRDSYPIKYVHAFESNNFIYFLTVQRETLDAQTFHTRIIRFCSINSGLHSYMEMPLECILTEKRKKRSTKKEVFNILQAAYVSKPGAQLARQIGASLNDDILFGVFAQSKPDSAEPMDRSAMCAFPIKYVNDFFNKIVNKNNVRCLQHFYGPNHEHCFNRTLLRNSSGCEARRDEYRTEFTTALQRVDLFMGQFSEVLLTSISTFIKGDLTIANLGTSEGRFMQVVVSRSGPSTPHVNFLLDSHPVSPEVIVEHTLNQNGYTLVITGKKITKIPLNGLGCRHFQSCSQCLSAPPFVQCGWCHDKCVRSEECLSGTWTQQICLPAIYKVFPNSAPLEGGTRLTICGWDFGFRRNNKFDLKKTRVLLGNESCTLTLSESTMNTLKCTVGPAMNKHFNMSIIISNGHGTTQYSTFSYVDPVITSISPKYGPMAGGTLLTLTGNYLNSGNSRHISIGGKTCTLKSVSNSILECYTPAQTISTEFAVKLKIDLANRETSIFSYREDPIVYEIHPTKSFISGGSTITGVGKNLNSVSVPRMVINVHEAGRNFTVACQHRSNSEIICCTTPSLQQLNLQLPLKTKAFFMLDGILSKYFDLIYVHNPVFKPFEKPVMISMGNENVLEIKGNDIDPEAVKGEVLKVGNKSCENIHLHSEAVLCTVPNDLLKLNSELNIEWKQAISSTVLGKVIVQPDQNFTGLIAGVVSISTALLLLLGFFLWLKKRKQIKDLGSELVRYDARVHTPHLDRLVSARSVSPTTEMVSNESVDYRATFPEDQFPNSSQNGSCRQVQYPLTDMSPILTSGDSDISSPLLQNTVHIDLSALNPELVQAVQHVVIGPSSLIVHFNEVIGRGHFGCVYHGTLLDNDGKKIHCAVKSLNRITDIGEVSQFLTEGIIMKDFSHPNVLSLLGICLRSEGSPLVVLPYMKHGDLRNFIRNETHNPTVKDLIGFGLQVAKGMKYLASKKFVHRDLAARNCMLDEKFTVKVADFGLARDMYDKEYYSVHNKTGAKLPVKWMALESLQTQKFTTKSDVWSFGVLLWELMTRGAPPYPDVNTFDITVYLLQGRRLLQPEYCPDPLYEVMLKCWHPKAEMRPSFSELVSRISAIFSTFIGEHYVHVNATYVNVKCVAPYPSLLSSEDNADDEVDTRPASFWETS
Sequence of MAP kinase-activated protein kinase 2 (Homo sapiens) (P49137 whole entry, looked up): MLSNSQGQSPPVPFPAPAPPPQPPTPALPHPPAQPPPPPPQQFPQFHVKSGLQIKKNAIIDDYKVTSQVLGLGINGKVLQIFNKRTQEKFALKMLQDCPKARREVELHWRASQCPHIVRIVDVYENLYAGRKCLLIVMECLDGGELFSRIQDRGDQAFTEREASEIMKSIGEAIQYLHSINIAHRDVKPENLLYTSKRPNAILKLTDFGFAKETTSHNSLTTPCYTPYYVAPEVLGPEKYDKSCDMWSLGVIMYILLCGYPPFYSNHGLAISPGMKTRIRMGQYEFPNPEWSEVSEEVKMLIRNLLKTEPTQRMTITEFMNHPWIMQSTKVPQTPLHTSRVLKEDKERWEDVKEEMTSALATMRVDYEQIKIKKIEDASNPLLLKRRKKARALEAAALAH
Sequence of High affinity nerve growth factor receptor (Homo sapiens) (P04629 33-796 limits assumed): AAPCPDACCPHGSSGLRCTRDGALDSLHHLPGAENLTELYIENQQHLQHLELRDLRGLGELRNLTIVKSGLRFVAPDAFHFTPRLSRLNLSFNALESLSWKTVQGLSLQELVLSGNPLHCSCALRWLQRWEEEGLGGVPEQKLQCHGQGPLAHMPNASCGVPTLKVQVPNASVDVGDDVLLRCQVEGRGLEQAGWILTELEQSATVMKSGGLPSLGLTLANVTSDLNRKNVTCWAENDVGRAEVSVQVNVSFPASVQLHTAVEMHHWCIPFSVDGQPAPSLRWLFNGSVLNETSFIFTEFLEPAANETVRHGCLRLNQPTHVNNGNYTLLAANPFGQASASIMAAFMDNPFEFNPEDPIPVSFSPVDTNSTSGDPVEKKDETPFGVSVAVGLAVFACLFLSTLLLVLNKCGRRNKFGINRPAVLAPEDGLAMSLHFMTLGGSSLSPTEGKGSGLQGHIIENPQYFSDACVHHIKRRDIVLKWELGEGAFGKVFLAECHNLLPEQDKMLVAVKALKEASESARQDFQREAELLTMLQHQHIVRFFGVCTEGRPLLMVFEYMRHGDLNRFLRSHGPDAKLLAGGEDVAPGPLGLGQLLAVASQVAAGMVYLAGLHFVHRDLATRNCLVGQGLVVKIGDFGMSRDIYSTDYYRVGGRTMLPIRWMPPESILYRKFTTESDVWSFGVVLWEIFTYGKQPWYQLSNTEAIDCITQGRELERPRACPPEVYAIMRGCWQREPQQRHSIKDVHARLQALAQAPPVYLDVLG

Regarding `COc1cc(OCCN(C)C)ccc1/C=C1/C(=O)Nc2ccc(Cl)cc21`, the Activity in series [1] stood at 62%; in series [2], 29%.
A word on the IC50: it is the concentration that gives 50% inhibition. In the case of `COc1ccc2c(c1)/C(=C\c1cc(Br)c(O)c(Br)c1)C(=O)N2`, in [3], the IC50 is 31 nM.
Take `COc1cc(/C=C2/C(=O)Nc3ccc(Cl)cc32)ccc1OCCN(C)C`: the Activity came to 26% in series [1] and 24% in [2].
`COc1c(C)cc(/C=C2/C(=O)Nc3ccc(Cl)cc32)cc1C`: in series [3], the IC50 turned out to be 1500 nM.
The term inhibition denotes how much of the control response was suppressed. Regarding `O=C1Nc2ccc(Cl)cc2/C1=C\c1ccc(O)c(Br)c1`, the inhibition in series [4] amounted to 19%. Further, the mortality at 24 h, up to 30 µM in series [5] is more than 80%. Besides, the Activity result in the series listed under Danio rerio [6] is “Toxic”.
Regarding `O=C1Nc2ccc(Cl)cc2/C1=C\c1ccccc1`, the IC50 in [3] was 10000 nM. The Activity in [1] was found to be 27%; in series [2] it was 16%.
On the same counts, the results for `O=C1Nc2ccc(Cl)cc2/C1=C\c1ccc(O)cc1` are 12000 nM, 12% and 8%.
Regarding `COc1cc(C(=O)N2CCC(N3CCN(C)CC3)CC2)ccc1Nc1ncc2c(n1)N(C)c1ccccc1C(=O)N2C`, the Activity in [1] stood at 13%; in [2], 5%.
On the same counts, the results for `COc1cc(/C=C2/C(=O)Nc3ccc(Cl)cc32)ccc1N1CCOCC1` are 22% and 33%.
Take `COc1cc(/C=C2/C(=O)Nc3ccc(Cl)cc32)ccc1OCCN1CCOCC1`: in [3], the concentration for half-maximal inhibition (IC50) is 163 nM. The results for the Activity in series [1] and in series [2] were 8% and 9%, respectively.
For `O=C1Nc2ccc(Cl)cc2/C1=C\c1ccc(OCCN2CCOCC2)cc1`, in that order: 205 nM, 37% and 15%.
Regarding `CN(C)CCOc1ccc(/C=C2/C(=O)Nc3ccc(Cl)cc32)cc1`, the IC50 in series [3] was 466 nM. In addition, the Activity in series [1] was determined as 22%; in series [2], 3%.
As for `O=C1Nc2ccc(Cl)cc2/C1=C/c1cc(Br)c(O)c(Br)c1`, the Activity in [7] turned out to be 100%; in [9], 69%; in [10] it was 97%; in series [11], 89%; in series [12], 104%; in [13], 92%. Besides, the Activity result in the series filed under Danio rerio [14] is “Non-toxic”; in [15], 81%; in series [16], 80%; in [17], 102%; in series [18], 87%; in series [19] it was 91%. The Activity worked out at 90% in series [20]; 101% in series [21]; 101% in series [22]; 77% in series [23]; 83% in series [24]; 90% in series [25]. The Activity in series [26] is 87%; in [27], 103%; in [28], 83%; in [29], 85%; in series [30] it was 95%; in series [31] it was 99%. For the same molecule, the mortality at 120 h, 30 µM in series [8] was 40%.
On to `CN[C@@H]1C[C@H]2O[C@@](C)([C@@H]1OC)n1c3ccccc3c3c4c(c5c6ccccc6n2c5c31)C(=O)NC4`, for which the figures for the Activity in [1] and in series [2] were 5% and 2%, respectively.

Values taken from ChEMBL document CHEMBL3352815, “Indolinone based LRRK2 kinase inhibitors with a key hydrogen bond” (Bioorg Med Chem Lett, 2014).
